Measured values: paper PMC2913404 (Neurobiology of disease, 2010)
Positions of bridges follow the written chain, without caps; N, C: chain ends. Residues, ends and D or L forms follow the SMILES beside them. *: point of attachment. Biotin = O=C1N[C@H]2[C@H](CS[C@H]2CCCCC(=O)*)N1

Experiments:
[1] = tested on: Aβ1–40 peptide (amyloid aggregation); assay: Thioflavin T amyloid formation assay, Aβ1–40; assay type: biochemical; conditions: Aβ1–40 50µM + peptide 50µM, 5 days, 37°C, n=3 (Fig 1C)
In short: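 Aβ1–40 (50 µM; stored frozen in DMSO) was mixed with equimolar test peptide (50 µM) and incubated 5 days at 37°C until amyloid formation saturated. Thioflavin T was then added, and signal was read at 490 nm with excitation at 445 nm.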

APPswePSEN1(A246E) mice = assay: Morris water maze; assay type: in vivo, mouse
[2] = tested on: low molecular weight Aβ amyloid from COS7 cells transfected with APPswe; assay: Precipitation from APPswe-transfected COS7 lysates; assay type: binding, human; conditions: COS7 lysate 1mg; antibody 10µg or biotin-SDPM1 50µg (Fig 1I, S1A)
In short: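 COS7 cells grown in DMEM/10% FCS were transfected at 40% confluence with V5-tagged human APP695, wild type or Swedish. At 48 h cells were lysed in 1% NP40/0.1% SDS/deoxycholate/EDTA buffer with protease inhibitors, sonicated and cleared at 16000g. Lysate (1 mg) was incubated overnight at 4°C with antibody (10 µg) or biotinylated peptide (50 µg), the latter captured on streptavidin agarose. Precipitates were analysed by SDS-PAGE and Aβ immunoblot.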

[3] = tested on: Aβ1–42 in APPswePSEN1(A246E) mouse brain; assay: Aβ1–42 brain peptide level; assay type: in vivo; conditions: with adjuvant
[4] = tested on: amyloid plaques in AD brain; conditions: ref Kang et al., 2003; cited from earlier work
[5] = tested on: monovalent Aβ1–40 peptide; conditions: ref Kang et al., 2003; cited from earlier work
[6] = tested on: Aβ amyloid species in APPswePSEN1(A246E) cortex; assay: Aβ/APP immunoblot of soluble cortex fraction; assay type: in vivo, mouse; conditions: immunoblot (Fig 3G)
[7] = tested on: Aβ1–40 in APPswePSEN1(A246E) mouse brain; assay: Aβ1–40 brain peptide level; assay type: in vivo; conditions: with adjuvant
In short: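 Transgenic mice received monthly subcutaneous injections of biotinylated test peptide (100 µg) conjugated overnight at 4°C to 25 µg streptavidin in TBS, emulsified 1:1 with adjuvant. TiterMax Gold was used first, then Freund's incomplete. Schedules ran 5–12 months (8 injections) or 12–18 months (7). Mock controls got TBS plus adjuvant. Brain Aβ1–40 ELISA was read at 450 nm against peptide standard curves and reported as µg/g wet brain weight.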

[8] = tested on: Aβ1–42 peptide (amyloid aggregation); assay: Thioflavin T amyloid formation assay, Aβ1–42; assay type: biochemical; conditions: Aβ1–42 50µM + peptide 50µM, 5 hours, 37°C, n=3 (Fig 1C)
In short: (§1)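 Aβ1–40 or Aβ1–42 (50 µM) was mixed equimolar with peptide (50 µM) at 37°C until amyloid formation saturated: 5 days for Aβ1–40, 5 hours for Aβ1–42. Time courses set the read point. Thioflavin T was then added and read at 490 nm with excitation at 445 nm. Aβ alone served as positive control; peptide alone was read as background.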

Aβ1–42 peptide = assay: Amyloid trapping assay, SDS-PAGE and Aβ1–40/42 immunoblot; assay type: biochemical; conditions: SDS-PAGE/immunoblot after mixing with Aβ1–42 (Fig 1G, 1H)
In short: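 Aβ1–42 (50 µM) incubated with equimolar test peptide (50 µM) or 1:500 immune serum for 5 h at 37°C. A subset of mixtures was boiled in SDS with reducing agent and run on 10–20% Tris-tricine gels, then transferred to nitrocellulose. Blots were blocked in TBST/5% milk and probed with rabbit anti-Aβ1–40/42 at 1:10,000 in TBST/2.5% milk.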

SDPM1 / SDPM2 peptide = assay: Serum antibody titer to SDPM1/SDPM2 after immunization; assay type: in vivo, mouse; conditions: for SDPM1-specific antibody titer (SDPM1 minus SDPM2 titer): average, SEM, n=7–12 animals (Fig 2A); for antibody titers to SDPM1 and SDPM2: young (5 to 12 months), end of experiment (S2A)
[9] = tested on: monovalent Aβ1–42 peptide; conditions: ref Kang et al., 2003; cited from earlier work
Aβ amyloid = assay: Serum antibody titer to Aβ amyloid after immunization; assay type: in vivo, mouse; conditions: for Aβ amyloid antibody titer: young, significant vs Mock (Fig 2C)
[10] = tested on: fibrillar Aβ amyloid plaques in APPswePSEN1(A246E) mouse brain; assay: Amyloid plaque burden, number and area; assay type: in vivo
[11] = tested on: Aβ1–40/1–42 in APPswePSEN1(A246E) mouse brain; assay: Aβ1–40/1–42 immunostaining of brain; assay type: in vivo; conditions: for Aβ1–40/42 immunostaining signal, % of control: young, with adjuvant
In short: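 After monthly s.c. streptavidin-peptide conjugate immunization with adjuvant, brains were collected after PBS exsanguination and bisected, then snap-frozen or fixed overnight in 2% paraformaldehyde. Some sagittal sections were pretreated with 90% formic acid for 4 min. Sections were blocked 2 h in 10% goat serum, given rabbit anti-Aβ1–40/42 overnight at 4°C, then Cy3 secondary for 1 h. Eight to twelve sections 80 µm apart were imaged at 10X with a fixed threshold.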

[12] = tested on: APPswePSEN1(A246E) mouse brain; assay: Brain inflammation immunostaining; assay type: in vivo; conditions: young and old; for reduction of CD68 immunostaining: significant (Fig 5D); for GFAP staining signal: with adjuvant (Fig 5C); for Iba1 staining signal: with adjuvant (Fig 5E)
[13] = Self-aggregation of SDPM1 by Thioflavin T; assay type: physicochemical; conditions: SDPM1 added alone, over time
[14] = tested on: Aβ amyloid (Aβ1–40 or Aβ1–42); assay: Thioflavin T amyloid formation assay, Aβ form not distinguished; assay type: biochemical; conditions: peptide 50µM + Aβ1–40 or Aβ1–42 50µM, 37°C, n=3 (Fig 1C)
In short: as §1

[15] = old, in most instances (Fig 3D–F)
[16] = young, in all instances, n=7–12 animals (Fig 3A–C)
[17] = young, soluble and insoluble, cortex, hippocampus (Fig 3A, B)

CC(C)C[C@@H]1NC(=O)[C@H](CCCNC(=N)N)NC(=O)[C@H](Cc2c[nH]c3ccccc23)NC(=O)[C@H](CCCNC(=N)N)NC(=O)CNC(=O)CNC(=O)[C@H](CCCCN)NC(=O)CNC(=O)[C@H](Cc2c[nH]c3ccccc23)NC(=O)[C@H](CC(=O)O)NC(=O)[C@@H](NC(=O)[C@H](CCC(=O)O)NC(=O)[C@H](C)NC(=O)CCCC[C@@H]2SC[C@@H]3NC(=O)N[C@@H]32)CSSC[C@@H](C(=O)NCC(=O)N2CCC[C@H]2C(=O)O)NC(=O)[C@H](C)NC(=O)[C@H](CCC(=O)O)NC(=O)[C@H]([C@@H](C)O)NC(=O)[C@H](CCCCN)NC(=O)CNC(=O)[C@H](CO)NC(=O)[C@H](C)NC(=O)CNC(=O)[C@@H]2CCCN2C(=O)[C@H](Cc2c[nH]c3ccccc23)NC1=O [SDPM1] (Biotin-AECDWGKGGRWRLWPGASGKTEACGP-OH; disulfide 3-24; C-terminus assumed)
inhibition of amyloid aggregation [1]: over 60% | escape latency (APPswePSEN1(A246E) mice; old (12 to 18 mo), with adjuvant (Fig 4D)): no improvement | probe test (APPswePSEN1(A246E) mice; old (12 to 18 mo), with adjuvant (Fig 4E)): no improvement | probe test, time in platform quadrant (APPswePSEN1(A246E) mice; young (5 to 12 mo), with adjuvant (Fig 4B)): improved significantly compared to controls, spending almost the same amount of time in the appropriate quadrant as WT animals | precipitation of low MW Aβ amyloid from APPswe cells [2]: tetramer Aβ amyloid precipitated from APPswe-transfected cells | reduction in Aβ1–42 peptide level [3, 15]: greater than 50% | reduction in Aβ1–42 peptide level ([3]; old, insoluble fraction, cortex (Fig 3D)): 65–75% | reduction in Aβ1–42 peptide level ([3]; old, insoluble fraction, hippocampus (Fig 3E)): 65–75% | reduction in Aβ1–42 peptide level [3, 16]: greater than 50% | Aβ1–42 brain level, significance of reduction [3, 17]: significant reduction in both soluble and insoluble Aβ1–40 and Aβ1–42 | binding to amyloid plaques in AD brain [4]: most efficacious in binding amyloid plaques in AD brain | binding to monovalent Aβ1–40 peptide [5]: does not bind monovalent Aβ1–40 or Aβ1–42 peptide | high and low MW Aβ amyloid species [6]: large reductions in both high and low MW Aβ amyloid species | reduction in Aβ1–40 peptide level [7, 15]: greater than 50% | Aβ1–40 cerebellum level ([7]; young, cerebellum (Fig 3C)): significantly reduced | reduction in Aβ1–40 peptide level [7, 16]: greater than 50% | Aβ1–40 brain level, significance of reduction [7, 17]: significant reduction in both soluble and insoluble Aβ1–40 and Aβ1–42 | inhibition of amyloid aggregation [8]: over 60% | effect on high MW Aβ aggregate formation (Aβ1–42 peptide): reduced formation of high molecular weight (MW) Aβ aggregates | size of trapped Aβ forms (trimers and tetramers) (Aβ1–42 peptide): 12–16 kDa | SDPM1-specific antibody titer (SDPM1 minus SDPM2 titer) (SDPM1 / SDPM2 peptide; old (12 to 18 months), with adjuvant): 29 ± 6 µg/mL | predominant antibody subtype (SDPM1 / SDPM2 peptide; with adjuvant, young and old (Fig 2B)): IgG1 | antibody titers to SDPM1 and SDPM2 (SDPM1 / SDPM2 peptide; without adjuvant): 2 to 15 µg/mL | antibody titers to SDPM1 and SDPM2 vs without adjuvant (SDPM1 / SDPM2 peptide; young, with adjuvant (S2A)): increased titers to SDPM1 and SDPM2 | SDPM1 titers relative to SDPM2 titers (SDPM1 / SDPM2 peptide; young, without adjuvant (S2A)): increased SDPM1 titers relative to SDPM2 | SDPM1-specific antibody titer (SDPM1 minus SDPM2 titer) (SDPM1 / SDPM2 peptide; young, without adjuvant): 5 ± 1 µg/mL | binding to monovalent Aβ1–42 peptide [9]: does not bind monovalent Aβ1–40 or Aβ1–42 peptide | Aβ amyloid (Aβ1–40/42) antibody titer (Aβ amyloid; old, with adjuvant, Mock 11±6µg/mL, did not reach statistical significance (Fig 2C)): 23 ± 7 µg/mL | Aβ amyloid antibody titer (Aβ amyloid; with adjuvant, Mock 5±2µg/mL): 21 ± 7 µg/mL | Aβ amyloid antibody titer (Aβ amyloid; without adjuvant, Mock 1±1 µg/mL): 5 ± 1 µg/mL | Thioflavin S staining of fibrillar amyloid (images) ([10]; hippocampus and cortex (Fig 2D, S3–4), similar with Congo Red (not shown)): dramatically reduced | amyloid plaque burden, plaque number, plaque area, Thioflavin S staining ([10]; old, s.c. once a month with adjuvant, 12 to 18 months (Fig 2E–G, S2B)): highly significant reductions in amyloid plaque burden, plaque number, plaque area, and Thioflavin S staining | Aβ1–40/42 immunostaining signal, % of control ([11]; cortex): 25±6% | Aβ1–40/42 immunostaining signal, % of control ([11]; hippocampus): 14±3% | Aβ1–40/42 staining signal ([11]; old, with adjuvant (S2C)): also reduced in old mice | reduction of CD68 immunostaining ([12]; cortex, with adjuvant): ≥ 50% | reduction of CD68 immunostaining ([12]; hippocampus, with adjuvant): ≥ 50% | GFAP staining signal [12]: no significant changes | Iba1 staining signal [12]: no significant changes | CD3, CD4, CD8, B220 brain parenchymal staining ([12]; with adjuvant, not shown): no evidence for brain parenchymal staining | Thioflavin T signal of peptide alone (amyloid self-formation) [13]: did not lead to development of increased Thioflavin T signal over time

DWGKGGRWRLWPGASGKTEA [SDPM2]
Thioflavin T signal decrease [14]: no significant decrease in Thioflavin T signal | effect on high MW Aβ aggregate formation (Aβ1–42 peptide): had no effect on Aβ amyloid formation in vitro | SDPM1-specific antibody titers (SDPM1 / SDPM2 peptide; any condition (Fig 2A)): never showed SDPM1-specific antibody titers under any conditions | antibody titers to SDPM1 and SDPM2 (SDPM1 / SDPM2 peptide; without adjuvant): 2 to 15 µg/mL | Aβ staining levels vs mock-immunized ([11]; S2C): not significantly reduced, though it trended downward compared to mock-immunized animals | GFAP staining signal [12]: no significant changes | Iba1 staining signal [12]: no significant changes
